Source: PubChem BioAssay
HKDC1 inhibitor = blocks human hexokinase HKDC1 activity; inhibition, % at 20 µM; Q2TB90; recombinant HKDC1, G6PDH/diaphorase resazurin coupled fluorescence; 340,000 tested, 0.16% active;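 active = inhibition above about 35% when tested at 20 µM, limit read from the data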
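System: Recombinant HKDC1 hexokinase | Amount: HKDC1 at 5 µg/mL | Reagent: Glucose with 1 mM ATP | Doses: Single 20 µM dose | Incubation: Reaction time 90 min, room temperature, protected from light | Signal: Coupled resazurin fluorescence, excitation 525 nm, emission 613 nm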
PfG6PD inh = PfG6PD (Plasmodium falciparum) enzyme inhibition. PfGluPho enzyme, NADPH resazurin-diaphorase fluorescence. inhibition, % at 20 µM. 350,000 tested, 0.78% active. AID 504690;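 active = inhibition reaching at least a set limit at 20 µM in the primary screen, cut at about 59% in these data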
EP2 modulator = EP2 receptor (human) modulation. induction, % at 25 µM. EP2-expressing cells, cAMP HTRF FRET, PGE2 co-stimulation. AID 940. 260,000 tested, 0.83% active. P43116;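 active = compounds whose cAMP rise, as percent of the full-agonist control response, exceeds 60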;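 note: rat C6 glioma line stably carrying human EP2 under a CMV promoter; the protocol text gives 20 µM as final concentration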
Target sequence (P43116 whole entry, looked up): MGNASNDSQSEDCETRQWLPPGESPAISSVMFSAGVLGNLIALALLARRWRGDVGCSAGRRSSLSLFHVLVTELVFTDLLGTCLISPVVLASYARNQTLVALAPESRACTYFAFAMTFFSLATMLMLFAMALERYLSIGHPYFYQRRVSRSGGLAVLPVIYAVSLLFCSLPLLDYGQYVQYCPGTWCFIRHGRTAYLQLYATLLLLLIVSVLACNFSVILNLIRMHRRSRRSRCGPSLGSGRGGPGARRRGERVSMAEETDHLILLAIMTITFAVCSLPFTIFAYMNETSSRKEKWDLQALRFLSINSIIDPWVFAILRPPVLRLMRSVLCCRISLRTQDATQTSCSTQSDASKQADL
PHOSPHO1 block = blocks human PHOSPHO1 phosphatase activity. Q8TCT1. recombinant PHOSPHO1, absorbance phosphatase assay. inhibition, % at 13.3 µM. 290,000 tested, 1.1% active. AID 1565; in the data active = inhibition above about 60%
Target sequence (Q8TCT1 whole entry, looked up): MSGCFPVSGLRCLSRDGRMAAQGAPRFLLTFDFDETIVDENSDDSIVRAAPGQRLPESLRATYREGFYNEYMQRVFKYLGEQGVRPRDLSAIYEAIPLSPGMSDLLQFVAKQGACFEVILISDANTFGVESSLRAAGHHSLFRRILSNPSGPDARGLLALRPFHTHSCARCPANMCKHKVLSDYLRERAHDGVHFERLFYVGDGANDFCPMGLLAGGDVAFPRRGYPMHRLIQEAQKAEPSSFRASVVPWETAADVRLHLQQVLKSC
Tb hexokinase = T. brucei hexokinase 1 inhibition | 220,000 tested, 0.11% active | inhibition, % at 10 µM | recombinant TbHK1, G6PDH-coupled NADH A340;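 active = inhibition of 50% or more in the single-dose primary screen; inactive = inhibition below 50%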
PGE2 EP2 inh = inhibitors of human EP2 prostaglandin E2 receptor | inhibition, % at 25 µM | AID 1422 | 260,000 tested, 0.52% active | P43116 | C6 glioma cells expressing human EP2, cAMP TR-FRET; cells stimulated with saturating PGE2;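 active = percent inhibition above 40 after rounding to a whole number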;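 note: rat C6 glioma host cells with rolipram phosphodiesterase inhibitor present; the protocol text gives 20 µM as final concentration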
Hits are given with their value; – = inactive; · = not tested or not shown; ! = a repeat was not active. Shown are actives, neighbours in structure and some others; about 2.5% of the full set was active somewhere.

SMILES	HKDC1 inhibitor	PfG6PD inh	EP2 modulator	PHOSPHO1 block	Tb hexokinase	PGE2 EP2 inh
CCOC(=O)c1ccc(NC(=O)CN2CCN(C(=O)c3ccco3)CC2)cc1	–	–	·	75.0	·	·
Cn1c(SCC(=O)NCc2cccs2)nnc1-c1ccncc1	–	–	–	69	–	–
Cc1ccc(-c2nc(Nc3cccc(O)c3)c3ccccc3n2)cc1	–	–	·	–	·	·
Cc1ccc(Nc2nnns2)c(C)c1	·	·	–	·	·	–
O=C(Nc1ccc2nc(-c3ccc4nc[nH]c4c3)[nH]c2c1)c1cccs1	–	–	–	–	–	–
O=C(Nc1nc2c(s1)CCCC2)C1CCCN1C(=O)c1cccs1 (stereo not drawn)	–	–	–	95	–	–
COc1cccc(N(C(=O)c2ccccn2)C(C(=O)NC2CCCCC2)c2ccc(F)cc2)c1 (stereo not drawn)	·	·	–	·	·	–
CCCc1ccc(C2=Nn3c(nnc3C(C)C)SC2)cc1	–	60.0	·	–	·	·
COc1ccc(Cc2nc3ccc(C(=O)N4C[C@@H](C)O[C@@H](C)C4)cc3o2)cc1OC	–	–	·	64	·	·
O=C(NC1CC1)C(=O)c1c[nH]c2ccccc12	–	–	·	·	·	·
CCn1c(SCC(=O)c2ccc3c(c2)OCCO3)nnc1-c1ccco1	–	–	–	–	–	–
CCCc1ncc(CN2CCC(NC(C)=O)(c3ccc(F)cc3)CC2)cn1	·	·	–	·	·	–
CN(C)c1ccc(C(c2nnnn2C(C)(C)C)N2CCN(C(=O)c3ccco3)CC2)cc1 (stereo not drawn)	–	–	–	88	–	–
O=C(CN1C(=O)c2ccccc2C1=O)Nc1ccccc1	–	–	·	·	·	·
Cc1cccc(NC(=O)c2c(-c3ccccc3)noc2C)n1	–	–	–	–	–	43.5
NC(=O)c1cccc(-c2cc(Nc3ccc(OC(F)(F)F)cc3)ncn2)c1	–	–	–	–	–	59
COc1ccccc1NS(=O)(=O)c1cc(NC(=O)c2ccc(Cl)nc2)ccc1Cl	–	–	–	–	–	–
Cc1ccc2nc(SCC(=O)Nc3ccccc3F)c(C#N)cc2c1	·	·	–	·	·	–
Cc1cc(C)c2[nH]c(=O)c(CN(Cc3cccs3)C(=S)NCCCN(C)C)cc2c1	·	·	–	·	·	–
Cc1cccc(NC(=S)NNC(=O)c2sccc2C)c1	–	–	–	80.4	–	–
O=S(=O)(c1ccc(F)cc1)N1CCN(Cc2cc3c(cc2Br)OCCO3)CC1	–	–	·	·	·	·
Cc1[nH]c(=S)c(C#N)c(-c2ccco2)c1C(=O)N(C)C	–	–	–	61	–	–
Clc1ccc2nc(CSc3nnc4ccccn34)cn2c1	–	–	–	60	–	–
CN(c1ccc(C(=O)N2CCOCC2)cc1)S(C)(=O)=O	–	–	–	–	–	146
c1ccc2c(c1)nc(N1CCCCC1)c1ccccc12	–	–	67.6	–	–	–
SMILES	HKDC1 inhibitor	PfG6PD inh	EP2 modulator	PHOSPHO1 block	Tb hexokinase	PGE2 EP2 inh
CCn1c(=O)n(CC)c2cc(N3CCCC3)c(NC(=O)c3cccc(Cl)c3)cc21	–	–	·	–	·	·
CCC(C)(C)NC(=O)c1ccc2c(c1)N(CC(=O)Nc1ccc(OC)cc1)C(=O)C(C)(C)O2	·	·	–	·	·	–
CCc1ccc(S(=O)(=O)c2nnn3c2nc(NCCNC(C)=O)c2ccccc23)cc1	–	–	–	–	–	–
Cc1c(C(=O)OC(C)C(C)CN(C)C)oc2ccccc12 (stereo not drawn)	·	·	–	·	·	–
CCCn1c(SCc2cc(=O)oc3ccc4ccccc4c23)n[nH]c1=O	–	–	–	92	–	–
CCOc1cc(/C=N/NC(N)=O)cc(Br)c1OCc1ccccc1F	–	–	62.1	–	–	–
CCc1cc2cc3c(cc2nc1SCC(=O)Nc1ccccc1C(F)(F)F)OCO3	·	·	–	·	·	–
CCOc1ccc2ccccc2c1/C=N/NC(=O)c1cc(C)[nH]n1	–	–	·	–	·	·
O=C(CSc1ccc2nnc(-c3cccc(F)c3)n2n1)NCc1ccco1	–	–	–	64.6	–	–
CC(=O)[C@H]1CC[C@@H]2[C@]1(C)CC=C1[C@@]23C=C[C@@]2(C[C@H](O)CC[C@@]12C)[C@H](C(=O)O)[C@@H]3C(=O)O	·	·	–	·	·	40.8
CC(C)c1nc(SCC(=O)c2ccc(F)cc2)c2ccccc2n1	–	–	63	–	–	–
COC(=O)c1ccc(Cl)c(NC(=O)CN2C(=O)c3ccccc3S2(=O)=O)c1	·	·	–	·	·	–
Cc1ccc2[nH]c(=O)c(CN(CCO)C(=O)N3CCOCC3)cc2c1	·	·	–	·	·	–
COc1cccc(OCc2nnc(SCC(=O)NCc3ccco3)n2CCc2ccccc2)c1	–	–	–	62	–	–
CN(C)c1ccc(C2C=C(c3ccc(Cl)cc3OC(F)F)Nc3ncnn32)cc1 (stereo not drawn)	–	–	–	66.7	·	–
COc1ccc(-c2cc(C(=O)Nc3ccc(C)c(C)c3)no2)cc1	–	–	·	61	·	·
Cc1ccc(C(=O)Nc2ccc3nc(C)sc3c2)s1	–	–	–	–	–	–
CCC(C)NC(=O)C1CCCN(c2nc(C)cc(C)n2)C1 (stereo not drawn)	·	·	–	·	·	–
Cc1cc2cc3c(cc2nc1SCC(=O)Nc1ccccc1F)OCO3	·	·	–	·	·	–
CC(=O)c1coc2c1cc(O)c1ccccc12	–	–	–	64.4	–	–
O=C(NCCN1CCOCC1)c1ccc(/C=C2\Sc3ccccc3N(Cc3ccccc3F)C2=O)cc1	–	–	·	–	·	·
COc1ccc(C(C(=O)NC2CCCC2)N(C(=O)c2ccco2)c2cc(C)ccc2C)cc1OC (stereo not drawn)	·	·	–	·	·	–
Cc1cccc(NC(=S)N2CCC(NC(=O)C(C)(C)C)CC2)c1C	·	·	–	·	·	–
COc1cc(-c2nnc(SCC(=O)c3cc(C)n(CC4CCCO4)c3C)o2)cc(OC)c1OC (stereo not drawn)	–	–	–	–	–	–
CC(C)CC(=O)/C(=C\c1ccc(Cl)cc1Cl)n1cncn1	–	–	–	–	–	52.1
SMILES	HKDC1 inhibitor	PfG6PD inh	EP2 modulator	PHOSPHO1 block	Tb hexokinase	PGE2 EP2 inh
CCOc1cc(CNCc2cccnc2)ccc1OCC(=O)NC(C)(C)C	–	–	–	73	–	–
O=C(O)c1c2c(c(O)c3c1CN(C1CCCCC1)CO3)OCN(C1CCCCC1)C2	·	·	–	·	·	61
CCOCCCNC(=O)Cn1nc(CC)n2c(cc3occc32)c1=O	·	·	–	·	·	–
CC(C)c1nnc(SCC(=O)Nc2sc3c(c2C#N)CCCC3)n1C	·	·	–	·	·	–
CCCC(c1cc(C(C)(C)C)c(O)cc1C)c1cc(C(C)(C)C)c(O)cc1C	·	·	–	·	·	63.8
Nc1c(-c2ccccc2)cnn1-c1cccc([N+](=O)[O-])c1	–	–	–	64.6	–	–
Cc1nc(SCC(=O)O)n[nH]1	–	–	–	–	–	–
